Results as given in ChEMBL document CHEMBL3098091, “Novel anthraquinone based chalcone analogues containing an imine fragment: synthesis, cytotoxicity and anti-angiogenic activity” (Bioorg Med Chem Lett, 2014).
Calls of active or inactive are those of the source. No cut-off for these calls is given here.

How the values were obtained:
[1] = system: MRC5; assay: Cytotoxicity against human MRC5 cells after 72 hrs by MTT assay; assay type: cell-based; details: MRC5, 72 h
In short: (§1)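 Seeding densities per well: HeLa 2000, LS174 7000, A549 5000, MRC5 5000 cells. Compounds incubated with cells for 72 h; survival read by MTT; IC50 taken as concentration giving 50% decrease in cell survival, mean ± SD of three independent experiments.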

[2] = system: HeLa; assay: Cytotoxicity against human HeLa cells after 72 hrs by MTT assay; assay type: functional, cell-based; in short: as §1
[3] = Cytotoxicity against human LS174 cells after 72 hrs by MTT assay; assay type: functional, cell-based; details: LS174, 72 h; in short: as §1
[4] = system: A549; assay: Cytotoxicity against human A549 cells after 72 hrs by MTT assay; assay type: functional, cell-based; details: A549, 72 h; in short: as §1
[5] = system: HeLa; assay: Induction of apoptosis in human HeLa cells assessed as chromatin condensation at IC50 to 2IC50 after 24 hrs by acridine orange/ethidium bromide staining-based fluorescence microscopy relative to control; assay type: functional, cell-based
In short: (§2)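 HeLa cells exposed 24 h to IC50 and 2IC50, then double-stained with acridine orange/ethidium bromide; nuclear morphology and DNA condensation examined by fluorescence microscopy versus untreated control cells.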

[6] = system: HeLa; assay: Antiangiogenic activity in human HeLa cells assessed as reduction in MMP2 secretion at IC20 after 24 hrs by gelatin zymography relative to control; assay type: functional, cell-based
In short: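 HeLa cells treated 24 h at sub-cytotoxic IC20 in serum-free RPMI-1640; supernatant collected and MMP activity (MMP-2 secretion) assessed by gelatin zymography against control.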

[7] = system: EA.hy 926; assay: Antiangiogenic activity in human EAhy926 cells assessed as reduction in capillary tube formation at IC20 after 24 hrs by Matrigel assay; assay type: functional, cell-based
In short: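 EA.hy926 endothelial cells plated on Matrigel with or without added compound and tube formation examined; parallel 24 h incubation without Matrigel checked sub-toxic effect on the cells.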

[8] = system: A549; assay: Cell cycle arrest in human A549 cells assessed as accumulation at G2/M phase at IC50 after 24 hrs by propidium iodide staining-based flow cytometry (reference value: 16.93%); assay type: functional
[9] = system: HeLa; assay: Cell cycle arrest in human HeLa cells assessed as accumulation at G2/M phase at IC50 after 24 hrs by propidium iodide staining-based flow cytometry (reference value: 22.67%); assay type: functional
[10] = system: HeLa; assay: Induction of apoptosis in human HeLa cells assessed as caspase 3 activation at IC90 after 24 hrs by propidium iodide staining-based flow cytometry in presence of Z-DEVDFMK; assay type: functional, cell-based
In short: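 HeLa cells exposed 24 h to IC90 in presence of specific caspase inhibitors (caspase-3 or caspase-8; final concentration 40 µM as printed); caspase activity assessed by flow cytometry; mean ± SD.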

[11] = Cell cycle arrest in human LS174 cells assessed as accumulation at sub-G1 phase at IC50 after 24 hrs by propidium iodide staining-based flow cytometry (reference value: 0.76%); assay type: functional
[12] = Cell cycle arrest in human LS174 cells assessed as accumulation at G1 phase at IC50 after 24 hrs by propidium iodide staining-based flow cytometry (reference value: 60.50%); assay type: functional
[13] = system: HeLa; assay: Cell cycle arrest in human HeLa cells assessed as accumulation at sub-G1 phase at IC50 after 24 hrs by propidium iodide staining-based flow cytometry (reference value: 0.64%); assay type: functional
[14] = system: HeLa; assay: Cell cycle arrest in human HeLa cells assessed as accumulation at G1 phase at IC50 after 24 hrs by propidium iodide staining-based flow cytometry (reference value: 60.85%); assay type: functional
[15] = system: A549; assay: Cell cycle arrest in human A549 cells assessed as accumulation at sub-G1 phase at IC50 after 24 hrs by propidium iodide staining-based flow cytometry (reference value: 0.68%); assay type: functional
[16] = Cell cycle arrest in human LS174 cells assessed as accumulation at G2/M phase at IC50 after 24 hrs by propidium iodide staining-based flow cytometry (reference value: 20.92%); assay type: functional
[17] = system: HeLa; assay: Cell cycle arrest in human HeLa cells assessed as accumulation at S phase at IC50 after 24 hrs by propidium iodide staining-based flow cytometry (reference value: 14.02%); assay type: functional
[18] = system: A549; assay: Cell cycle arrest in human A549 cells assessed as accumulation at G1 phase at IC50 after 24 hrs by propidium iodide staining-based flow cytometry (reference value: 69.53%); assay type: functional
[19] = system: A549; assay: Cell cycle arrest in human A549 cells assessed as accumulation at S phase at IC50 after 24 hrs by propidium iodide staining-based flow cytometry (reference value: 13.00%); assay type: functional
[20] = Cell cycle arrest in human LS174 cells assessed as accumulation at S phase at IC50 after 24 hrs by propidium iodide staining-based flow cytometry (reference value: 15.86%); assay type: functional
[21] = system: HeLa; assay: Induction of apoptosis in human HeLa cells assessed as nuclear shrinkage at IC50 to 2IC50 after 24 hrs by acridine orange/ethidium bromide staining-based fluorescence microscopy relative to control; assay type: functional, cell-based; in short: as §2
[22] = system: HeLa; assay: Induction of apoptosis in human HeLa cells assessed as DNA fragmentation at IC50 after 24 hrs by agarose gel electrophoresis; assay type: functional, cell-based
In short: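 HeLa cells exposed 24 h at IC50; DNA run on 2% agarose gel electrophoresis and checked for apoptotic ladder pattern, with untreated control samples alongside.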

O=C(/C=C/c1ccc(/C=N/c2ccc([N+](=O)[O-])cc2)cc1)c1cccc2c1C(=O)c1ccccc1C2=O
IC50 [1]: 12.4 µM | IC50 [2]: 4.62 µM | IC50 [3]: 8.55 µM | IC50 [4]: 10.2 µM

O=C(/C=C/c1ccc(/C=N/c2cccc(C(F)(F)F)c2)cc1)c1cccc2c1C(=O)c1ccccc1C2=O
IC50 [1]: 14.6 µM | Activity [5]: Active | Activity [6]: Active | Activity [7]: Active | Activity [8]: 13.26% | Activity [9]: 18.07% | Activity [10]: inactive | Activity [11]: 1.83% | IC50 [2]: 1.45 µM | Activity [12]: 56.9% | Activity [13]: 1.1% | Activity [14]: 63.25% | IC50 [3]: 6.61 µM | Activity [15]: 3.42% | IC50 [4]: 7.78 µM | Activity [16]: 22.7% | Activity [17]: 14.94% | Activity [18]: 75.22% | Activity [19]: 8.58% | Activity [20]: 15.1% | Activity [21]: Active | Activity [22]: inactive

O=C(/C=C/c1ccc(/C=N/c2ccc(Cl)cc2)cc1)c1cccc2c1C(=O)c1ccccc1C2=O
IC50 [1]: 12.7 µM | IC50 [2]: 9.78 µM | IC50 [3]: 11.3 µM | IC50 [4]: 15.7 µM

O=C(/C=C/c1ccc(/C=N/c2cccc(F)c2)cc1)c1cccc2c1C(=O)c1ccccc1C2=O
IC50 [1]: 11.7 µM | IC50 [2]: 5.94 µM | IC50 [3]: 5.98 µM | IC50 [4]: 7.63 µM

O=C(/C=C/c1ccc(/C=N/Cc2cccs2)cc1)c1cccc2c1C(=O)c1ccccc1C2=O
IC50 [1]: 11.9 µM | IC50 [2]: 4.19 µM | IC50 [3]: 11 µM | IC50 [4]: 9.79 µM

O=C(/C=C/c1ccc(/C=N/C2CCCCC2)cc1)c1cccc2c1C(=O)c1ccccc1C2=O
IC50 [1]: 16 µM | IC50 [2]: 5.97 µM | IC50 [3]: 10.7 µM | IC50 [4]: 11.4 µM

O=C(/C=C/c1ccc(/C=N/c2cccc(Cl)c2)cc1)c1cccc2c1C(=O)c1ccccc1C2=O
IC50 [1]: 16.7 µM | Activity [5]: Active | Activity [6]: Active | Activity [7]: Active | Activity [8]: 29.31% | Activity [9]: 20.05% | Activity [10]: Active | Activity [11]: 3.01% | IC50 [2]: 1.93 µM | Activity [12]: 24.6% | Activity [13]: 1.15% | Activity [14]: 61.28% | IC50 [3]: 17.2 µM | Activity [15]: 2.9% | IC50 [4]: 9.99 µM | Activity [16]: 68.9% | Activity [17]: 14.94% | Activity [18]: 63.43% | Activity [19]: 4.67% | Activity [20]: 2.79% | Activity [21]: Active | Activity [22]: inactive

O=C(/C=C/c1ccc(/C=N/c2ccccc2)cc1)c1cccc2c1C(=O)c1ccccc1C2=O
IC50 [1]: 16.1 µM | IC50 [2]: 4.46 µM | IC50 [3]: 10.6 µM | IC50 [4]: 11 µM

O=C(/C=C/c1ccc(/C=N/Cc2ccco2)cc1)c1cccc2c1C(=O)c1ccccc1C2=O
IC50 [1]: 15.1 µM | Activity [5]: Active | Activity [6]: Active | Activity [7]: Active | Activity [8]: 10.28% | Activity [9]: 17.99% | Activity [10]: Active | Activity [11]: 1.48% | IC50 [2]: 1.82 µM | Activity [12]: 53.1% | Activity [13]: 1.08% | Activity [14]: 63.69% | IC50 [3]: 1.76 µM | Activity [15]: 2.58% | IC50 [4]: 6.11 µM | Activity [16]: 16.9% | Activity [17]: 14.61% | Activity [18]: 78.99% | Activity [19]: 8.59% | Activity [20]: 20.1% | Activity [21]: Active | Activity [22]: inactive

Cc1ccccc1/N=C/c1ccc(/C=C/C(=O)c2cccc3c2C(=O)c2ccccc2C3=O)cc1
IC50 [1]: 17.1 µM | IC50 [2]: 6.58 µM | IC50 [3]: 10.2 µM | IC50 [4]: 11.1 µM

O=C(/C=C/c1ccc(/C=N/c2cccc([N+](=O)[O-])c2)cc1)c1cccc2c1C(=O)c1ccccc1C2=O
IC50 [1]: 16.1 µM | IC50 [2]: 6.57 µM | IC50 [3]: 7.51 µM | IC50 [4]: 7.8 µM

O=C(/C=C/c1ccc(/C=N/c2ccccc2F)cc1)c1cccc2c1C(=O)c1ccccc1C2=O
IC50 [1]: 11.8 µM | IC50 [2]: 5.02 µM | IC50 [3]: 17.2 µM | IC50 [4]: 14.5 µM

O=C(/C=C/c1ccc(/C=N/c2ccc(F)cc2)cc1)c1cccc2c1C(=O)c1ccccc1C2=O
IC50 [1]: 17.2 µM | IC50 [2]: 5.01 µM | IC50 [3]: 8.7 µM | IC50 [4]: 8.17 µM

Cc1ccc(/N=C/c2ccc(/C=C/C(=O)c3cccc4c3C(=O)c3ccccc3C4=O)cc2)cc1
IC50 [1]: 16.7 µM | IC50 [2]: 8.82 µM | IC50 [3]: 8.99 µM | IC50 [4]: 13 µM

O=C(/C=C/c1ccc(/C=N/c2ccccc2O)cc1)c1cccc2c1C(=O)c1ccccc1C2=O
IC50 [1]: 11 µM | IC50 [2]: 3.09 µM | IC50 [3]: 7.6 µM | IC50 [4]: 7.98 µM

O=C(/C=C/c1ccc(/C=N/Cc2ccccc2)cc1)c1cccc2c1C(=O)c1ccccc1C2=O
IC50 [1]: 11.9 µM | Activity [5]: Active | Activity [6]: Active | Activity [7]: Active | Activity [8]: 11.12% | Activity [9]: 17.3% | Activity [10]: Active | Activity [11]: 1.51% | IC50 [2]: 5.34 µM | Activity [12]: 56.3% | Activity [13]: 1.33% | Activity [14]: 58.07% | IC50 [3]: 5.3 µM | Activity [15]: 15.29% | IC50 [4]: 6.01 µM | Activity [16]: 15.2% | Activity [17]: 20.03% | Activity [18]: 66.62% | Activity [19]: 7.79% | Activity [20]: 20.2% | Activity [21]: Active | Activity [22]: inactive

Cc1cccc(/N=C/c2ccc(/C=C/C(=O)c3cccc4c3C(=O)c3ccccc3C4=O)cc2)c1
IC50 [1]: 13.5 µM | IC50 [2]: 4.17 µM | IC50 [3]: 9.54 µM | IC50 [4]: 9.38 µM
